Assay results from ChEMBL document CHEMBL1157145, “Cytotoxic activity of proflavine diureas: synthesis, antitumor, evaluation and DNA binding properties of 1',1''-(acridin-3,6-diyl)-3',3''-dialkyldiureas” (Bioorg Med Chem, 2008).
Activity calls are given as the source filed them. No cut-off for these calls is given here.

Columns and labels:
HeLa [1] = assay: Cytotoxicity against human HeLa cells after 48 hrs by MTT assay; assay type: functional, cell-based
HCT-116 [2] = assay: Cell cycle arrest in human HCT116 cells assessed as accumulation at G2/M phase at 10 uM after 48 hrs; assay type: functional
Outline: (§1)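 Cells seeded at 8 · 10^5 per 60 mm dish, allowed to settle 24 h (37 °C, 5% CO2), then exposed to the drug for 24 or 48 h. Adherent plus floating cells (5 · 10^5) were fixed in cold 70% ethanol at −20 °C overnight, treated with RNase A (100 µg/mL) and stained with propidium iodide (20 µg/mL) in Vindelov's solution for 30 min at RT. Flow cytometry used 488 nm excitation, FL-2 at 585 ± 21 nm, and histograms were modelled for G0/G1, S and G2/M fractions.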

DNA [3] = assay: Binding affinity to calf thymus DNA at 4 uM by fluorescence spectrophotometric titration; assay type: nucleic-acid assay; conditions: Bos taurus
Outline: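 ctDNA sonicated in TE buffer, concentration taken from A260 and given in base pairs. Compound (4 µM) in 0.01 M Tris, pH 7.4, 25 °C titrated with ctDNA (0–55 µM bp) until spectra stopped changing. Excitation 424 nm, slit widths 10 nm; binding constant derived from the change in emission.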

DNA [4] = assay: Binding affinity to calf thymus DNA at 50 uM by circular dichroism spectrophotometric titration; assay type: nucleic-acid assay; conditions: Bos taurus
HeLa [5] = assay: Cytotoxicity against human HeLa cells after 72 hrs by MTT assay; assay type: functional, cell-based
HCT-116 [6] = assay: Cytotoxicity against human HCT116 cells after 48 hrs by MTT assay; assay type: functional, cell-based; conditions: HCT-116, 48 h
HCT-116 [7] = assay: Cytotoxicity against human HCT116 cells after 72 hrs by MTT assay; assay type: functional, cell-based
HeLa [8] = assay: Antiproliferative activity against human HeLa cells assessed as increase of floating cells in total cell population at 24 uM after 24 hrs; assay type: functional
Outline: (§2)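 Cells seeded (8 · 10^5 per 60 mm dish), allowed to settle 24 h at 37 °C, 5% CO2, then treated with a single concentration for 24 or 48 h. Adherent and floating cells counted by Coulter counter. Total cell number given as % of untreated control; floating cells as % of total cell number.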

HeLa [9] = assay: Antiproliferative activity against human HeLa cells assessed as decrease in total cell population at 24 uM after 24 hrs; assay type: functional; set-up: scale not given: the % may be the effect or the level left; outline: as §2
HCT-116 [10] = assay: Antiproliferative activity against human HCT116 cells assessed as increase of floating cells in total cell population at 10 uM after 24 hrs; assay type: functional; outline: as §2
HCT-116 [11] = assay: Antiproliferative activity against human HCT116 cells assessed as decrease in total cell population at 10 uM after 24 hrs; assay type: functional; set-up: scale not given: the % may be the effect or the level left; outline: as §2
HCT-116 [12] = assay: Antiproliferative activity against human HCT116 cells assessed as increase of floating cells in total cell population at 10 uM after 48 hrs; assay type: functional; outline: as §2
HCT-116 [13] = assay: Antiproliferative activity against human HCT116 cells assessed as decrease in total cell population at 10 uM after 48 hrs; assay type: functional; set-up: scale not given: the % may be the effect or the level left; outline: as §2
HeLa [14] = assay: Induction of apoptosis in human HeLa cells at 24 uM after 24 hrs; assay type: functional
Outline: (§3)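 After 24 or 48 h of drug exposure, all cells were collected, combining trypsinised adherent cells with floating cells from the medium. Cells (1 × 10^6) were fixed in cold 70% ethanol overnight at −20 °C and stained with DAPI (10 µg/mL) for 30 min in the dark at RT. Under fluorescence microscopy, 300 cells per sample were scored, with condensed or fragmented nuclei counted as apoptotic.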

HeLa [15] = assay: Induction of apoptosis in human HeLa cells at 24 uM after 48 hrs; assay type: functional; outline: as §3
HCT-116 [16] = assay: Induction of apoptosis in human HCT116 cells at 10 uM after 24 hrs; assay type: functional; outline: as §3
HCT-116 [17] = assay: Induction of apoptosis in human HCT116 cells at 10 uM after 48 hrs; assay type: functional; outline: as §3
HeLa [18] = assay: Cell cycle arrest in human HeLa cells assessed as accumulation at G0/G1 phase at 24 uM after 24 hrs; assay type: functional; outline: as §1
HeLa [19] = assay: Cell cycle arrest in human HeLa cells assessed as accumulation at G0/G1 phase at 24 uM after 48 hrs; assay type: functional; outline: as §1
HCT-116 [20] = assay: Cell cycle arrest in human HCT116 cells assessed as accumulation at G0/G1 phase at 10 uM after 24 hrs; assay type: functional
Outline: (§4)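 Adherent plus floating cells (5 · 10^5) collected 24 or 48 h after treatment, fixed in cold 70% ethanol at −20 °C overnight, washed in PBS. RNase A (100 µg/mL) and propidium iodide (20 µg/mL) in Vindelov's solution, 30 min at RT. Flow cytometry with 488 nm excitation, emission 585 ± 21 nm; % cells per cycle phase from DNA content histograms.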

HCT-116 [21] = assay: Cell cycle arrest in human HCT116 cells assessed as accumulation at G0/G1 phase at 10 uM after 48 hrs; assay type: functional; outline: as §4
HeLa [22] = assay: Cell cycle arrest in human HeLa cells assessed as accumulation at S phase at 24 uM after 24 hrs; assay type: functional; outline: as §1
HeLa [23] = assay: Cell cycle arrest in human HeLa cells assessed as accumulation at S phase at 24 uM after 48 hrs; assay type: functional; outline: as §1
HCT-116 [24] = assay: Cell cycle arrest in human HCT116 cells assessed as accumulation at S phase at 10 uM after 24 hrs; assay type: functional; outline: as §1
HCT-116 [25] = assay: Cell cycle arrest in human HCT116 cells assessed as accumulation at S phase at 10 uM after 48 hrs; assay type: functional; outline: as §1
HeLa [26] = assay: Cell cycle arrest in human HeLa cells assessed as accumulation at G2/M phase at 24 uM after 24 hrs; assay type: functional; outline: as §1
HeLa [27] = assay: Cell cycle arrest in human HeLa cells assessed as accumulation at G2/M phase at 24 uM after 48 hrs; assay type: functional; outline: as §1
HCT-116 [28] = assay: Cell cycle arrest in human HCT116 cells assessed as accumulation at G2/M phase at 10 uM after 24 hrs; assay type: functional; outline: as §1

COc1cc([C@@H]2c3cc4c(cc3[C@@H](O[C@@H]3O[C@@H]5CO[C@@H](C)O[C@H]5[C@H](O)[C@H]3O)[C@H]3COC(=O)[C@H]23)OCO4)cc(OC)c1O [ETOPOSIDE]
IC50 (HeLa [1]): 2.9 µM

CCCNC(=O)Nc1ccc2cc3ccc(NC(=O)NCCC)cc3nc2c1.Cl
Activity (HCT-116 [2]): 15.11%
K (DNA [3]): 3.8 ×10⁵ /M
Activity (DNA [4]): Active
IC50 (HeLa [1]): 23.9 µM
IC50 (HeLa [5]): 29.3 µM
IC50 (HCT-116 [6]): 10.3 µM
IC50 (HCT-116 [7]; Homo sapiens, HCT-116, 72 h): 61.5 µM
Activity (HeLa [8]): 3.84%
Activity (HeLa [9]): 91.36%
Activity (HeLa [9]; in the assay text read “after 48 hrs” for “after 24 hrs”): 89.95%
Activity (HCT-116 [10]): 5.48%
Activity (HCT-116 [11]): 86.16%
Activity (HCT-116 [12]): 4.34%
Activity (HCT-116 [13]): 71.3%
Activity (HeLa [14]): 0.89%
Activity (HeLa [15]): 1%
Activity (HCT-116 [16]): 2.22%
Activity (HCT-116 [17]): 2.89%
Activity (HeLa [18]): 62.48%
Activity (HeLa [19]): 72.81%
Activity (HCT-116 [20]): 45.07%
Activity (HCT-116 [21]): 57.74%
Activity (HeLa [22]): 24.12%
Activity (HeLa [23]): 17.12%
Activity (HCT-116 [24]): 35.8%
Activity (HCT-116 [25]): 27.16%
Activity (HeLa [26]): 13.4%
Activity (HeLa [27]): 10.06%
Activity (HCT-116 [28]): 19.14%

CC(C)C1=Cc2ccc3c(c2C(=O)C1=O)CCCC3(C)C [MILTIRONE]
Activity (HCT-116 [7]): 12.39 µM
